The nature of series [1]: Cytotoxicity against human Hep2 cells after 72 hrs by alamar blue assay. The format is cell-based. The following applies: HEp-2 cells. For orientation: Alamar Blue is a resazurin reagent that responds to reducing activity.
Series [2] deals with Staphylococcus aureus. As to the kind of experiment: Antibacterial activity against methicillin- and quinolone-resistant Staphylococcus aureus ATCC700699 after 24 hrs by microdilution method. Type of series: functional. The following applies: ATCC700699, 24 h. Put shortly: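 Broth microdilution; MIC read as the lowest compound concentration that prevents visible bacterial growth after incubation at 37 °C for 18–24 h, and expressed in μg/mL.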

In the next series the test system is Escherichia coli. In words: Antibacterial activity against Escherichia coli ATCC25922 after 24 hrs by microdilution method. Type of series: functional. The following applies: ATCC25922, 24 h. Put shortly: (§1)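 MIC taken as the lowest concentration with no visible bacterial growth after 18-24 h at 37 °C, given in μg/mL; modal value of multiple experiments.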
Background: Dilution methods test growth across graded concentrations, often in twofold steps.

The test system of series [3] is Staphylococcus aureus. As to the kind of experiment: Antibacterial activity against methicillin-sensitive Staphylococcus aureus ATCC 29213 after 24 hrs by microdilution method. Type of series: functional. The following applies: ATCC 29213, 24 h. Put shortly: as §1

In brackets after ≈: the same amount, converted by molar mass.

Usually CC50 stands for the concentration that lowers cell viability or growth by half. A low value points to greater toxicity to the cells. What is called MIC is the lowest concentration that inhibits growth of the organism. `COc1c(N2CCNCC2)c(F)cc2c(=O)c3c(=O)[nH]sc3n(C3CC3)c12` displayed a CC50 at 72 h in series [1] of 27 µM. Besides, the MIC was 4 µg/mL (≈ 10.2 µM) in the series with Staphylococcus aureus [2], 0.03 µg/mL (≈ 0.0768 µM) in the series with Escherichia coli and 0.06 µg/mL (≈ 0.154 µM) in the series on Staphylococcus aureus [3].
In series [1], `COc1c(N2CC[C@@H](N)C2)c(F)cc2c(=O)c3c(=O)[nH]sc3n(C3CC3)c12` yielded a CC50 at 72 h of 25 µM. Also, the results for the MIC against Staphylococcus aureus [2], with Escherichia coli and in the series with Staphylococcus aureus [3] were 2 µg/mL (≈ 5.12 µM), 0.008 µg/mL (≈ 0.0205 µM) and 0.03 µg/mL (≈ 0.0768 µM), respectively.
For `COc1c(N2CC[C@H](N)C2)c(F)cc2c(=O)c3c(=O)[nH]sc3n(C3CC3)c12` the same measures were 19 µM, 0.5 µg/mL (≈ 1.28 µM), 0.008 µg/mL (≈ 0.0205 µM) and 0.008 µg/mL (≈ 0.0205 µM).
For `CN[C@@H]1CCN(c2c(F)cc3c(=O)c4c(=O)[nH]sc4n(C4CC4)c3c2OC)C1`, the CC50 at 72 h in series [1] turned out to be 42 µM. Moreover, the figures for the MIC against Staphylococcus aureus [2], in the series with Escherichia coli and against Staphylococcus aureus [3] were 4 µg/mL (≈ 9.89 µM), 0.06 µg/mL (≈ 0.148 µM) and 0.006 µg/mL (≈ 0.0148 µM), respectively.
Taken in the same sequence, the figures for `CN[C@H]1CCN(c2c(F)cc3c(=O)c4c(=O)[nH]sc4n(C4CC4)c3c2OC)C1` were 41 µM, 2 µg/mL (≈ 4.94 µM), 0.06 µg/mL (≈ 0.148 µM) and 0.03 µg/mL (≈ 0.0742 µM).
For `COc1c(N2CC[C@H](CN)C2)c(F)cc2c(=O)c3c(=O)[nH]sc3n(C3CC3)c12` the same measures were 11 µM, 0.25 µg/mL (≈ 0.618 µM), 0.03 µg/mL (≈ 0.0742 µM) and 0.008 µg/mL (≈ 0.0198 µM).
Taken in the same sequence, the figures for `COc1c(N2CC[C@@H](CN)C2)c(F)cc2c(=O)c3c(=O)[nH]sc3n(C3CC3)c12` were 11 µM, 0.25 µg/mL (≈ 0.618 µM), 0.004 µg/mL (≈ 0.00989 µM) and 0.008 µg/mL (≈ 0.0198 µM).
For `CNC[C@@H]1CCN(c2c(F)cc3c(=O)c4c(=O)[nH]sc4n(C4CC4)c3c2OC)C1`, in series [1], it took 28 µM to reach half-maximal cytotoxicity (CC50 at 72 h). In addition, the MIC amounted to 0.5 µg/mL (≈ 1.19 µM) against Staphylococcus aureus [2], 0.06 µg/mL (≈ 0.143 µM) in the series with Escherichia coli and 0.008 µg/mL (≈ 0.0191 µM) against Staphylococcus aureus [3].
On to `COc1c(N2CC[C@@H](CNCCF)C2)c(F)cc2c(=O)c3c(=O)[nH]sc3n(C3CC3)c12`, for which half-maximal cytotoxicity in series [1] (CC50 at 72 h) was put at 18 µM. Further, the values for the minimum inhibitory concentration (MIC) against Staphylococcus aureus [2], in the series with Escherichia coli and against Staphylococcus aureus [3] were 0.13 µg/mL (≈ 0.289 µM), 0.03 µg/mL (≈ 0.0666 µM) and 0.008 µg/mL (≈ 0.0178 µM), respectively.
Taken in the same sequence, the figures for `COc1c(N2CC[C@@H](CNC(C)C)C2)c(F)cc2c(=O)c3c(=O)[nH]sc3n(C3CC3)c12` were 33 µM, 0.5 µg/mL (≈ 1.12 µM), 0.06 µg/mL (≈ 0.134 µM) and 0.02 µg/mL (≈ 0.0448 µM).
For `COc1c(N2CC[C@@H](CNC3CC3)C2)c(F)cc2c(=O)c3c(=O)[nH]sc3n(C3CC3)c12` the same measures were 23 µM, 0.06 µg/mL (≈ 0.135 µM), 0.03 µg/mL (≈ 0.0675 µM) and 0.004 µg/mL (≈ 0.009 µM).
Molecule `COc1c(N2CC[C@@H](CN(C)C)C2)c(F)cc2c(=O)c3c(=O)[nH]sc3n(C3CC3)c12` came in with a CC50 at 72 h in series [1] of over 100 µM. Besides, the MIC with Staphylococcus aureus [2] is 4 µg/mL (≈ 9.25 µM); against Escherichia coli it was 0.13 µg/mL (≈ 0.301 µM); against Staphylococcus aureus [3], 0.06 µg/mL (≈ 0.139 µM).
Taken in the same sequence, the figures for `COc1c(N2CC[C@@H]([C@@H](C)N)C2)c(F)cc2c(=O)c3c(=O)[nH]sc3n(C3CC3)c12` were 33 µM, 0.25 µg/mL (≈ 0.597 µM), 0.03 µg/mL (≈ 0.0717 µM) and 0.02 µg/mL (≈ 0.0478 µM).
Taken in the same sequence, the figures for `COc1c(N2CC[C@H]([C@@H](C)N)C2)c(F)cc2c(=O)c3c(=O)[nH]sc3n(C3CC3)c12` were 51 µM, 1 µg/mL (≈ 2.39 µM), 0.06 µg/mL (≈ 0.143 µM) and 0.02 µg/mL (≈ 0.0478 µM).
In series [1], `COc1c(N2CC[C@H]([C@H](C)N)C2)c(F)cc2c(=O)c3c(=O)[nH]sc3n(C3CC3)c12` gave a CC50 at 72 h of 15 µM. For the same molecule, the MIC against Staphylococcus aureus [2] stood at 1 µg/mL (≈ 2.39 µM); in the series with Escherichia coli, 0.06 µg/mL (≈ 0.143 µM); against Staphylococcus aureus [3], 0.03 µg/mL (≈ 0.0717 µM).
Taken in the same sequence, the figures for `CN[C@H](C)[C@@H]1CCN(c2c(F)cc3c(=O)c4c(=O)[nH]sc4n(C4CC4)c3c2OC)C1` were 29 µM, 0.5 µg/mL (≈ 1.16 µM), 0.06 µg/mL (≈ 0.139 µM) and 0.02 µg/mL (≈ 0.0462 µM).
For `CCN[C@@H](C)[C@@H]1CCN(c2c(F)cc3c(=O)c4c(=O)[nH]sc4n(C4CC4)c3c2OC)C1` the same measures were 27 µM, 0.13 µg/mL (≈ 0.291 µM), 0.06 µg/mL (≈ 0.134 µM) and 0.004 µg/mL (≈ 0.00896 µM).
For `COc1c(N2CC[C@@H]([C@@H](C)NCCF)C2)c(F)cc2c(=O)c3c(=O)[nH]sc3n(C3CC3)c12` the same measures were 74 µM, 0.25 µg/mL (≈ 0.538 µM), 0.06 µg/mL (≈ 0.129 µM) and 0.004 µg/mL (≈ 0.00861 µM).
The molecule `COc1c(N2CC[C@@H]([C@H](C)N(C)C)C2)c(F)cc2c(=O)c3c(=O)[nH]sc3n(C3CC3)c12` returned a half-maximal cytotoxic concentration (CC50) at 72 h in series [1] of 39 µM. Moreover, the MIC with Staphylococcus aureus [2] was 0.5 µg/mL (≈ 1.12 µM); against Escherichia coli, 0.06 µg/mL (≈ 0.134 µM); with Staphylococcus aureus [3], 0.008 µg/mL (≈ 0.0179 µM).

For the origin of these results see ChEMBL document CHEMBL1772978, “Exploration of the activity of 7-pyrrolidino-8-methoxyisothiazoloquinolones against methicillin-resistant Staphylococcus aureus (MRSA)” (J Med Chem, 2011).
